Test results published in PMC11523056 (RSC Advances, 2024).
Ends that are not written are not given here. Peptide text beside a SMILES is read from it.

How the values were obtained:
murine primary neurons = type: cell-based, mouse; details: all concentrations tested (1, 5 & 10 μM), 60 min, 37 °C, live-cell confocal microscopy
Outline: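 Mature murine primary neurons were incubated for 60 min in neurobasal medium with TAMRA-labelled peptide at 1, 5 or 10 μM, washed, and imaged live by confocal microscopy in an incubation chamber. The read-out was average fluorescence intensity per cell. Neurons showing homogeneous cytoplasmic plus nucleolar fluorescence were scored as transduced. Data are mean ± standard deviation, with equal n per group.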

[1] = particularly upon co-treatment with Alteplase; cited from earlier work
[2] = test system: acute ischaemic stroke patients; details: ESCAPE-NA1, acute ischaemic stroke; cited from earlier work

| Molecule | uptake by mean fluorescence intensity per cell (comparison in words) (murine primary neurons) | degradation in human plasma (in words) [1] | safety in clinical trial [2] |
| --- | --- | --- | --- |
| CC[C@H](C)[C@H](NC(=O)[C@H](CO)NC(=O)[C@H](CO)NC(=O)[C@H](CC(C)C)NC(=O)[C@H](CCCCN)NC(=O)c1ccc2c(c1)C(=O)OC21c2ccc(N(C)C)cc2Oc2cc(N(C)C)ccc21)C(=O)N[C@@H](CCC(=O)O)C(=O)N[C@@H](CO)C(=O)N[C@@H](CC(=O)O)C(=O)N[C@H](C(=O)O)C(C)C [TAMRA-NR2B9c] (HELM PEPTIDE1{[CN(C)c1ccc2c(c1)Oc1cc(N(C)C)ccc1C21OC(=O)c2cc(C(=O)[*:2])ccc21].K.L.S.S.I.E.S.D.V}$$$$V2.0) | much lower than for any other peptide construct tested |  |  |
| YGRKKRRQRRR [TAMRA-Tat] | dose response is minimal |  |  |
| YGRKKRRQRRRKLSSIESDV [Tat-NR2B9c, nerinetide] |  | rapid degradation | good safety profile |
